Values after ≈ are worked out from the molar mass of the structure shown. Active and inactive are the calls of the source. The rule behind the calls is not given here.
Assays:
[1] = tested on: Escherichia coli; assay: Activity of Escherichia coli MC4100 Beta-Lactamase CMY-30 harboring Val211?Gly211 mutation
In short: (§1)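 Enzyme source was E. coli MC4100 carrying high-copy plasmids pB-cmy30 or pB-cmy2. Enzyme was released by sonication in 20 mM Tris, pH 7.4, then purified by Q- and S-Sepharose ion exchange to >95% purity by SDS-PAGE. Values are means of four independent measurements. For some β-lactams, Km was obtained as Ki using cephalothin as reporter substrate.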

[2] = tested on: Escherichia coli; assay: Ratio of Kcat to Km for Escherichia coli MC4100 Beta-Lactamase CMY-30 harboring Val211?Gly211 mutation; in short: as §1
[3] = tested on: Escherichia coli; assay: Activity of Escherichia coli MC4100 Beta-Lactamase CMY-2
In short: (§2)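 CMY-2 purified from E. coli MC4100 carrying high-copy plasmid pB-cmy2. Cells in 20 mM Tris pH 7.4 sonicated, then Q- and S-Sepharose ion exchange, >95% pure by SDS-PAGE. Kinetic constants are means of four independent measurements. For some β-lactams Km was determined as Ki with cephalothin as reporter substrate.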

[4] = tested on: Escherichia coli; assay: Antibacterial activity against 5 x 10^5 CFU/ml CMY-30 producing Escherichia coli MC4100 harboring plasmid AC-cmy30 by microdilution method; format: functional
In short: (§3)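 Broth microdilution MIC in Mueller-Hinton broth with an inoculum of 5 × 10^5 CFU/ml. Isogenic E. coli MC4100 strains (vector control or carrying CMY-2 or CMY-30) were tested in parallel.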

[5] = tested on: Escherichia coli; assay: Antibacterial activity against 5 x 10^5 CFU/ml Escherichia coli MC4100 harboring plasmid ACYC184 by microdilution method; format: functional; in short: as §3
[6] = tested on: Escherichia coli; assay: Ratio of Kcat to Km for Escherichia coli MC4100 Beta-Lactamase CMY-2; in short: as §2
[7] = (§4) Inhibition of Escherichia coli MC4100 Beta-Lactamase CMY-2 using cephalothin as reporter substrate
[8] = tested on: Escherichia coli; assay: Antibacterial activity against 5 x 10^5 CFU/ml CMY-2 producing Escherichia coli MC4100 harboring plasmid AC-cmy2 by microdilution method; format: functional; in short: as §3
[9] = Inhibition of Escherichia coli MC4100 Beta-Lactamase CMY-30 using cephalothin as reporter substrate
[10] = tested on: Escherichia coli; assay: Inhibition of Escherichia coli DH5alpha beta-lactamase CMY-2 assessed as aztreonam hydrolysis
In short: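 Agar bioassay on MH agar seeded with E. coli DH5α indicator (10^5 CFU/ml), with 30 μg aztreonam disks. Purified cephalosporinase (700 ng in 10 μl phosphate buffer) was applied near each disk. Plates were incubated 18 h at 35°C and read for distortion of the inhibition zone against control disks.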

[11] = tested on: Escherichia coli; assay: Antibacterial activity against 5 x 10^5 CFU/ml CMY-30 producing Escherichia coli MC4100 harboring plasmid AC-cmy30 by microdilution method in presence of 2 ug/ml clavulanic acid; format: functional
In short: (§5)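 Broth microdilution MIC in Mueller-Hinton broth with an inoculum of 5 × 10^5 CFU/ml. Clavulanic acid was held at a fixed 2 μg/ml. Isogenic E. coli MC4100 strains (vector control or carrying CMY-2 or CMY-30) were tested in parallel.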

[12] = tested on: Escherichia coli; assay: Antibacterial activity against 5 x 10^5 CFU/ml CMY-2 producing Escherichia coli MC4100 harboring plasmid AC-cmy2 by microdilution method in presence of 2 ug/ml clavulanic acid; format: functional; in short: as §5
[13] = tested on: Escherichia coli; assay: Antibacterial activity against 5 x 10^5 CFU/ml Escherichia coli MC4100 harboring plasmid ACYC184 by microdilution method in presence of 2 ug/ml clavulanic acid; format: functional; in short: as §5
[14] = tested on: Escherichia coli; assay: as §4
[15] = tested on: Escherichia coli; assay: Antibacterial activity against 5 x 10^5 CFU/ml CMY-30 producing Escherichia coli MC4100 harboring plasmid AC-cmy30 by microdilution method in presence of 4 ug/ml Tazobactam; format: functional
In short: (§6)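 Broth microdilution MICs in Mueller-Hinton broth, inoculum 5 × 10^5 CFU/ml. Isogenic E. coli MC4100 strains carrying CMY-30, CMY-2 or no CMY gene were tested in parallel. Tazobactam was held at a fixed 4 μg/ml.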

[16] = tested on: Escherichia coli; assay: Antibacterial activity against 5 x 10^5 CFU/ml Escherichia coli MC4100 harboring plasmid ACYC184 by microdilution method in presence of 4 ug/ml Tazobactam; format: functional; in short: as §6
[17] = tested on: Escherichia coli; assay: Antibacterial activity against 5 x 10^5 CFU/ml CMY-2 producing Escherichia coli MC4100 harboring plasmid AC-cmy2 by microdilution method in presence of 4 ug/ml Tazobactam; format: functional; in short: as §6

SMILES | kcat [1] [s⁻¹] | kcat/Km [2] [M⁻¹ s⁻¹] | kcat [3] [s⁻¹] | MIC [4] [µg/mL] | MIC [5] [µg/mL] | kcat/Km [6] [M⁻¹ s⁻¹] | Ki [7] [nM] | MIC [8] [µg/mL] | Ki [9] [nM] | other results
CO/N=C(\C(=O)N[C@@H]1C(=O)N2C(C(=O)O)=C(COC(C)=O)CS[C@H]12)c1csc(N)n1 [CEFOTAXIME] | 1.7 | 5.7e+06 | < 0.01 | 256 (≈ 562 µM) | 0.12 (≈ 0.263 µM) | < 2e+06 | 5 | 16 (≈ 35.1 µM) | 300 | 
Cc1onc(-c2ccccc2Cl)c1C(=O)N[C@@H]1C(=O)N2[C@@H]1SC(C)(C)[C@@H]2C(=O)O [CLOXACILLIN] |  |  |  |  |  |  | 0.2 |  | 2.3 | 
CC(C)(O/N=C(\C(=O)N[C@@H]1C(=O)N2C(C(=O)[O-])=C(C[n+]3ccccc3)CS[C@H]12)c1csc(N)n1)C(=O)O [CEFTAZIDIME] | 0.4 | 2.9e+06 | 0.01 | > 512 | 0.25 (≈ 0.457 µM) | 500000 | 20 | 128 (≈ 234 µM) | 140 | 
CO/N=C(\C(=O)N[C@@H]1C(=O)N2C(C(=O)O)=C(COC(N)=O)CS[C@H]12)c1ccco1 [CEFUROXIME] |  |  |  | > 512 | 2 (≈ 4.71 µM) |  |  | > 512 |  | 
C[C@]1(Cn2ccnn2)[C@H](C(=O)O)N2C(=O)C[C@H]2S1(=O)=O [TAZOBACTAM] |  |  |  |  |  |  | 800 |  | > 1000 | 
N[C@@H](C(=O)N[C@@H]1C(=O)N2C(C(=O)O)=C(Cl)CS[C@H]12)c1ccccc1 [CEFACLOR ANHYDROUS] |  |  |  | > 512 | 2 (≈ 5.44 µM) |  |  | > 512 |  | 
C[C@]1(/C=C\C#N)[C@H](C(=O)O)N2C(=O)C[C@H]2S1(=O)=O |  |  |  |  |  |  | 100 |  | 200 | 
C[C@H]1[C@H](NC(=O)/C(=N\OC(C)(C)C(=O)O)c2csc(N)n2)C(=O)N1S(=O)(=O)O [AZTREONAM] |  |  |  | 128 (≈ 294 µM) |  |  | 2.1 | 16 (≈ 36.7 µM) | 17 | Activity [10]: Active
CC1(C)S[C@@H]2[C@H](NC(=O)[C@H](N)c3ccc(O)cc3)C(=O)N2[C@H]1C(=O)O [AMOXICILLIN] |  |  |  | > 512 | 4 (≈ 10.9 µM) |  |  | > 512 |  | MIC [11]: > 512 µg/mL; MIC [12]: > 512 µg/mL; MIC [13]: 4 µg/mL
CC1(C)S[C@@H]2[C@H](NC(=O)[C@H](C(=O)O)c3ccsc3)C(=O)N2[C@H]1C(=O)O [TICARCILLIN] |  |  |  | > 512 | 2 (≈ 5.2 µM) |  |  | > 512 |  | MIC [11]: > 512 µg/mL; MIC [12]: > 512 µg/mL; MIC [13]: 1 µg/mL
CO/N=C(\C(=O)N[C@@H]1C(=O)N2C(C(=O)[O-])=C(C[N+]3(C)CCCC3)CS[C@H]12)c1csc(N)n1 |  |  |  | 0.25 (≈ 0.52 µM) |  |  |  | 0.25 (≈ 0.52 µM) |  | 
CC(=O)OCC1=C(C(=O)O)N2C(=O)[C@@H](NC(=O)Cc3cccs3)[C@H]2SC1 [CEPHALOTHIN] | 256 | 1e+07 | 267 | > 512 | 2 (≈ 5.04 µM) | 1.6e+07 |  | > 512 |  | Km [1]: 26 µM; Km [3]: 17 µM
CC1(C)S[C@@H]2[C@H](NC(=O)Cc3ccccc3)C(=O)N2[C@H]1C(=O)O [PENICILLIN G] | 23 | 3.8e+07 | 24 |  |  | 4e+07 |  |  | 600 | Km [14]: 0.6 µM
CO[C@@]1(NC(=O)Cc2cccs2)C(=O)N2C(C(=O)O)=C(COC(N)=O)CS[C@@H]21 [CEFOXITIN] | 0.28 | 1.6e+06 | 0.35 | > 512 | 2 (≈ 4.68 µM) | 2.3e+06 | 150 | > 512 | 170 | 
CCN1CCN(C(=O)N[C@@H](C(=O)N[C@@H]2C(=O)N3[C@@H]2SC(C)(C)[C@@H]3C(=O)O)c2ccccc2)C(=O)C1=O [PIPERACILLIN] |  |  |  | 64 (≈ 124 µM) | 0.5 (≈ 0.966 µM) |  |  | 128 (≈ 247 µM) |  | MIC [15]: 16 µg/mL; MIC [16]: 0.5 µg/mL; MIC [17]: 16 µg/mL

— ChEMBL document CHEMBL1649546, “Extended-spectrum properties of CMY-30, a Val211Gly mutant of CMY-2 cephalosporinase” (Antimicrob Agents Chemother, 2009)
